# Test results: publication PMC4486254 (Bioorganic & medicinal chemistry, 2010)
# Test system: HIV-1HXB2
# Assay: Replication assay
# Type: cell-based
# Conditions: at concentrations below 10 µM; MT-4 Luc system
# Outline: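 MT-4 cells stably transduced with a firefly luciferase cassette by a murine leukemia viral vector, constitutively expressing luciferase. 1 × 10^3 cells per well infected with HIV-1 HXB2 alongside various peptide concentrations. Cells lysed at 6–7 days post-infection; luciferase activity measured as chemiluminescence, in relative luciferase units. A retained signal indicates protection from virus-induced death; a drop indicates cytotoxicity.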
substance,measurement,value
Ac-QIFEHLAGIIQILRFLRI-R8-NH2 [control peptide isomer of 5],anti-HIV activity (in words),did not show anti-HIV activity
